Test results from ChEMBL document CHEMBL1128689, “Vinyl sulfones as mechanism-based cysteine protease inhibitors” (J Med Chem, 1995).

Columns and labels:
Cathepsin S [1] = target: T1, Cathepsin S (Homo sapiens, UniProt P25774); test: Compound is evaluated for inhibition kinetic constant (kobs/[I], 1/M.1/s) for cathepsin S
In short: (§1)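 Fluorescence ex 380/em 450 nm, 5 min or to ≤1% activity. kobs from first-order fits, ≥6 inhibitor levels near Ki, fit to saturation equation; Ki corrected by 1+[S]/Km; duplicates.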
Target sequence in this assay (P25774 115-331 limits assumed): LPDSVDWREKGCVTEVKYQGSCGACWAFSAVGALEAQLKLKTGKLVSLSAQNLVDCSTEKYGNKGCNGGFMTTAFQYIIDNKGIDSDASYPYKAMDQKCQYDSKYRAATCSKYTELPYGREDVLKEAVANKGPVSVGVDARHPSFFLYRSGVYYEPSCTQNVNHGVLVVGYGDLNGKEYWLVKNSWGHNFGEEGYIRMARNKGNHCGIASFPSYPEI

[2] = target: Cruzipain (Trypanosoma cruzi) (UniProt P25779); test: Compound is evaluated for inhibition kinetic constant (kobs/[I], 1/M.1/s) for Cruzaine
Sequence of Cruzipain (Trypanosoma cruzi) (P25779 123-467 limits assumed): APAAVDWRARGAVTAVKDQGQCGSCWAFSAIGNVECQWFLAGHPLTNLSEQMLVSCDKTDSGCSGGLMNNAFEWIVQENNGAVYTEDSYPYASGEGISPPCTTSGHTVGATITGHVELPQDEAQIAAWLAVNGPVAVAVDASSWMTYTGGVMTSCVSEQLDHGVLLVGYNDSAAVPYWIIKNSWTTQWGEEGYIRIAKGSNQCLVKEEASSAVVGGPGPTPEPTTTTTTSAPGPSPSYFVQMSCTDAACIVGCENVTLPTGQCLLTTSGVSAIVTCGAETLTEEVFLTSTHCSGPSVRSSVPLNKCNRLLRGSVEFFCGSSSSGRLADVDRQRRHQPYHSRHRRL
In short: (§2)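 Enzyme (~1-5 nM) starts the reaction with substrate and inhibitor present. Fluorescence ex 380/em 450 nm for 5 min. kobs from first-order fits at ≥6 inhibitor concentrations; Ki app corrected by 1+[S]/Km; second-order constant from 1/kobs vs 1/[I] slope; duplicates.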

Procathepsin L [3] = target: T2, Procathepsin L (Homo sapiens, UniProt P07711); test: Compound is evaluated for inhibition kinetic constant (kobs/[I], 1/M.1/s) for cathepsin L
In short: (§3)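 Fluorescence increase (ex 380, em 450 nm) followed 5 min or to ≤1% activity. kobs by first-order fit at ≥6 inhibitor levels near Ki, fit to saturation equation; Ki = Ki app/(1+[S]/Km); duplicates.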
Target sequence in this assay (P07711 114-333 limits assumed): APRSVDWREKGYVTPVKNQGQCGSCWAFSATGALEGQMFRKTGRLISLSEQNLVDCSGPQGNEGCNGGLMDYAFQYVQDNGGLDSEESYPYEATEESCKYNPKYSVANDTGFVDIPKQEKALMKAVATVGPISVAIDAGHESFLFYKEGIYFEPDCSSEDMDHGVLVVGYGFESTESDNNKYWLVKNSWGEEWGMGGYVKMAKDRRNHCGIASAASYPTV

Cathepsin B [4] = target: T3, Cathepsin B (Homo sapiens, UniProt P07858); test: Compound is evaluated for inhibition kinetic constant (kobs/[I], 1/M.s) for cathepsin B
In short: (§4)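 Cathepsin B, ~5-10 nM, added to 50 mM phosphate pH 6.0, 2.5 mM EDTA, 2.5 mM DTT, 50 μM Z-Arg-Arg-AMC (Km 190 μM), DMF <1%, 25 °C. Fluorescence ex 380/em 450 nm over 5 min. kobs by first-order fit at ≥6 inhibitor concentrations; kirr and Ki app from saturation fit, Ki = Ki app/(1+[S]/Km); kirr/Ki also from 1/kobs vs 1/[I]; duplicates.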

[5] = target: T4, Cathepsin K (Homo sapiens) (UniProt P43235); test: Compound is evaluated for inhibition kinetic constant (kobs/[I], 1/M.1/s) for cathepsin O2
T4 sequence (whole entry): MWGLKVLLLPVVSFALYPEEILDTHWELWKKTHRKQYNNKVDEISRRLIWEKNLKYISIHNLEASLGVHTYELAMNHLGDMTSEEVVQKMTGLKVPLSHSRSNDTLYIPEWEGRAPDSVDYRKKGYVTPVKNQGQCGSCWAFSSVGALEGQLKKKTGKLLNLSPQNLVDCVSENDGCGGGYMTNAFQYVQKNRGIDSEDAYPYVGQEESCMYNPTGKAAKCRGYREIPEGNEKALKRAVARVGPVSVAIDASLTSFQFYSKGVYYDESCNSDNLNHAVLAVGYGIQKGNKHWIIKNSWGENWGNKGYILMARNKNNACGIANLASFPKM
In short: (§5)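 Read at ex 380/em 450 nm for 5 min. Progress curves fit first-order for kobs at ≥6 inhibitor concentrations; kinact and Ki app from saturation fit, Ki corrected for substrate; ratio also from double-reciprocal slope; duplicates.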

[6] = target: T5, Calpain-1 catalytic subunit (Homo sapiens) (UniProt P07384); test: Compound is evaluated for inhibition kinetic constant (kobs/[I], 1/M.1/s) for calpain 1
T5 sequence (whole entry): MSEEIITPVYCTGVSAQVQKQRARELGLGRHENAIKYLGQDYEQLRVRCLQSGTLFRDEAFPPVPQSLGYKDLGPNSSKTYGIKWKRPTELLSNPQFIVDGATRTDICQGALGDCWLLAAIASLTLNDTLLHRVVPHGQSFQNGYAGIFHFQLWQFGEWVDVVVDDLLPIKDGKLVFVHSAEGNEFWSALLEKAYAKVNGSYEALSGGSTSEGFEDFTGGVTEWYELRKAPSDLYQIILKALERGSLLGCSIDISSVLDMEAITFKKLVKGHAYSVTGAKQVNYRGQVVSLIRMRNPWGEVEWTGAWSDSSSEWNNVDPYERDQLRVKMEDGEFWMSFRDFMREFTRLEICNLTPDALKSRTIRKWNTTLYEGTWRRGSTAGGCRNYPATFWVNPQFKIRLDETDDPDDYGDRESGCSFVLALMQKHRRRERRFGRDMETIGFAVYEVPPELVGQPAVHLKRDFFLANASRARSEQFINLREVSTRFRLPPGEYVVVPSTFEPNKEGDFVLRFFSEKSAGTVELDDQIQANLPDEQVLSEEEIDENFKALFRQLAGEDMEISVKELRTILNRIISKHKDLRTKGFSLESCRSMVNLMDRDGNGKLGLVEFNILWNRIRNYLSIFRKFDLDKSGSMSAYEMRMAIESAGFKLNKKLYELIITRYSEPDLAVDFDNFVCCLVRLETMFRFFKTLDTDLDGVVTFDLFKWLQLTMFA
In short: (§6)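 Enzyme ~20 nM is added last to substrate plus inhibitor at 25 °C. Fluorescence ex 380/em 450 nm for 5 min or until ≤1% activity. Progress curves fit first-order to kobs; reported as kobs/[I]; duplicate runs.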

Procathepsin L [7] = target: T2, Procathepsin L; test: Compound is evaluated for inhibitory potency against cathepsin L; in short: as §3
Target sequence in this assay (P07711 whole entry): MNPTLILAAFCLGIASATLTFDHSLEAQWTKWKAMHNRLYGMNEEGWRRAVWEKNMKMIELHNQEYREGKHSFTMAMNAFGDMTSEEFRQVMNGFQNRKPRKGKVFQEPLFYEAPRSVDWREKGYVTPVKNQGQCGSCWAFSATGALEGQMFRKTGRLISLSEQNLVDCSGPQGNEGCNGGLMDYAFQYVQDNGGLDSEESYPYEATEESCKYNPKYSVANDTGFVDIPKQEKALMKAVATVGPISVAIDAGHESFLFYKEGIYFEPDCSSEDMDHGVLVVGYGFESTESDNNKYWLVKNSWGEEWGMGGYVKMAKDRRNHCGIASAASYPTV

Cathepsin B [8] = target: T3, Cathepsin B; test: Ratio of inhibition kinetic constants kirr and Ki against Cathepsin B; in short: as §4
[9] = target: T4, Cathepsin K (Homo sapiens); test: Compound is evaluated for inhibition kinetic constant Kinact for the cathepsin O2; in short: as §5
Cathepsin S [10] = target: T1, Cathepsin S; test: Ratio of inhibition kinetic constants kinact and Ki against Cathepsin S; in short: as §1
Target sequence in this assay (P25774 115-331 limits assumed): as the sequence (P25774 115-331 limits assumed) above

Cruzipain = Cruzipain (Trypanosoma cruzi, UniProt P25779); test: Compound is evaluated for inhibitory potency against Cruzaine; in short: as §2
Sequence of Cruzipain (P25779 whole entry): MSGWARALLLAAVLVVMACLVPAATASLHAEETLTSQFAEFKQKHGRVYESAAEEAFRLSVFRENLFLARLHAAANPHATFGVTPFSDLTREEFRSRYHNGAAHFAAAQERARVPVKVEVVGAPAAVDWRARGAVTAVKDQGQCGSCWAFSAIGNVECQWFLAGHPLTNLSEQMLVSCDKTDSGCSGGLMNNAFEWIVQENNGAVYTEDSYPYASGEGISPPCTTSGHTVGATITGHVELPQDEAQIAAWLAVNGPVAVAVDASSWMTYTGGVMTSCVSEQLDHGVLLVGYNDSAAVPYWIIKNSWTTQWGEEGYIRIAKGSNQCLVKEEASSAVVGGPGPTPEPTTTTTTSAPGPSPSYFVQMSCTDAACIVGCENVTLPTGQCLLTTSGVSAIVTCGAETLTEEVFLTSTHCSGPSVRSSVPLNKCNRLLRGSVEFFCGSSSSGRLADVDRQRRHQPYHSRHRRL

Procathepsin L [11] = target: T2, Procathepsin L; test: Ratio of inhibition kinetic constants kinact and Ki against Cathepsin L; in short: as §3
Target sequence in this assay (P07711 114-333 limits assumed): as the sequence (P07711 114-333 limits assumed) above

Procathepsin L [12] = target: T2, Procathepsin L; test: Compound is evaluated for inhibition kinetic constant Kinact for the cathepsin L; in short: as §3
Target sequence in this assay (P07711 114-333 limits assumed): as above

[13] = target: Cruzipain (Trypanosoma cruzi) (UniProt P25779); test: Compound is evaluated for inhibition kinetic constant Kinact for the Cruzaine; in short: as §2
Cathepsin S [14] = target: T1, Cathepsin S; test: Compound is evaluated for inhibition kinetic constant Kinact for the cathepsin S; in short: as §1
Target sequence in this assay (P25774 115-331 limits assumed): as the sequence (P25774 115-331 limits assumed) above

Cathepsin K = target: T6, Cathepsin K (Homo sapiens, UniProt P43235); test: Compound is evaluated for inhibitory potency against cathepsin O2; in short: as §5
T6 sequence (P43235 whole entry): T4 sequence (whole entry)

Cathepsin B [15] = target: T3, Cathepsin B; test: Compound is evaluated for inhibitory potency against cathepsin B; in short: as §4
Cathepsin B [16] = target: T3, Cathepsin B; test: Compound is evaluated for inhibition kinetic constant Kirr for the cathepsin B; in short: as §4
Cathepsin S [17] = target: T1, Cathepsin S; test: Compound is evaluated for inhibitory potency against cathepsin S; in short: as §1
Target sequence in this assay (P25774 whole entry): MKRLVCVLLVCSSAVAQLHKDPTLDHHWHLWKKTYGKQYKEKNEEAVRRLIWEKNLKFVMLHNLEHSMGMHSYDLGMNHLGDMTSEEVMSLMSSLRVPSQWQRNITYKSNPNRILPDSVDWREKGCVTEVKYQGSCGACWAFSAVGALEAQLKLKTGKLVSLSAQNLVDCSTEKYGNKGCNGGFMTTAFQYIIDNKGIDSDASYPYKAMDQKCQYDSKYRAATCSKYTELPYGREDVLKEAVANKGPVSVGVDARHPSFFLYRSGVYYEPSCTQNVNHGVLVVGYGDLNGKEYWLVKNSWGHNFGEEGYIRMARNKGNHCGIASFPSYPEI

[18] = target: T4, Cathepsin K (Homo sapiens); test: Ratio of inhibition kinetic constants kinact and Ki against Cathepsin O2; in short: as §5
[19] = target: Cruzipain (Trypanosoma cruzi) (UniProt P25779); test: Ratio of inhibition kinetic constants kinact and Ki against Cruzaine; in short: as §2
Cathepsin B [20] = target: T3, Cathepsin B; test: Compound is evaluated for inhibition kinetic constant Ki for the cathepsin B; in short: as §4
[21] = target: T7, Calpain-2 catalytic subunit (Homo sapiens) (UniProt P17655); test: Compound is evaluated for inhibition kinetic constant (kobs/[I], 1/M.1/s) for Calpain 2; in short: as §6
T7 sequence (whole entry): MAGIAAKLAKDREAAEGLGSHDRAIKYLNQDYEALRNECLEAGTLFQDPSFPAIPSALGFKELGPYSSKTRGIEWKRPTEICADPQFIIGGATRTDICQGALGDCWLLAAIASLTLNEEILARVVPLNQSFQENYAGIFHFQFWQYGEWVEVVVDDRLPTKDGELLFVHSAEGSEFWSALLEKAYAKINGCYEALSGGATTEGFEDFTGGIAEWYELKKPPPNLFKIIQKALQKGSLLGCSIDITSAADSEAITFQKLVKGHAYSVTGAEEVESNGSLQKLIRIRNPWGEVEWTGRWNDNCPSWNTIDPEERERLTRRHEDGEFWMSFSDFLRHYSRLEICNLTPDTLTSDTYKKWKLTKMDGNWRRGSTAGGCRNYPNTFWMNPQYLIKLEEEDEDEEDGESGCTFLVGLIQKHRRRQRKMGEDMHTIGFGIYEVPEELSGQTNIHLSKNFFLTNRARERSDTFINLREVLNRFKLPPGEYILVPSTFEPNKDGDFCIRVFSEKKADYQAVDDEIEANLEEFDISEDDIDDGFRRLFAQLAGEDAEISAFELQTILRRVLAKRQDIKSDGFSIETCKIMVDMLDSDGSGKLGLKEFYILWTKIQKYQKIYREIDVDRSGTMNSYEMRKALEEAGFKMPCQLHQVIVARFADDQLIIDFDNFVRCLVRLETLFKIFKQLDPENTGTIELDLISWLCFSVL

Compound	k obs / 1 (Cathepsin S [1])	k obs / 1 [2]	k obs / 1 (Procathepsin L [3])	k obs / 1 (Cathepsin B [4])	k obs / 1 [5]	k obs / 1 [6]	kirr (Cathepsin B [16])	also measured
O=C(NC(=O)[C@H](Cc1ccc2ccccc2c1)NC(=O)[C@H](CCc1ccccc1)N/C=C/S(=O)(=O)CCc1ccccc1)NN1CCOCC1	2.9e+07 M⁻¹ s⁻¹	450000 M⁻¹ s⁻¹	2.24e+06 M⁻¹ s⁻¹	33000 M⁻¹ s⁻¹				
NCCCC[C@H](N/C=C/S(=O)(=O)c1ccccc1)C(=O)N[C@@H](Cc1ccccc1)C(=O)NC(=O)NN1CCOCC1	1.07e+07 M⁻¹ s⁻¹	149000 M⁻¹ s⁻¹	220000 M⁻¹ s⁻¹	11300 M⁻¹ s⁻¹	83300 M⁻¹ s⁻¹			
CSCC[C@H](NC(=O)[C@H](CC(C)C)NC(=O)[C@H](CC(C)C)NC(C)=O)C(=O)/C=C/S(=O)(=O)c1ccccc1		110000 M⁻¹ s⁻¹	880000 M⁻¹ s⁻¹	0 M⁻¹ s⁻¹	25000 M⁻¹ s⁻¹	5600 M⁻¹ s⁻¹		
O=C(NC(=O)[C@H](Cc1ccccc1)NC(=O)[C@H](CCc1ccccc1)N/C=C/S(=O)(=O)c1ccccc1)NN1CCOCC1							0.17 s⁻¹	Ki (Procathepsin L [7]): 1000 nM; Ratio (Cathepsin B [8]): 16400; K inact [9]: 0.31 s⁻¹; Ratio (Cathepsin S [10]): 7.7e+06; Ki (Cruzipain): 360 nM; Ratio (Procathepsin L [11]): 224000; K inact (Procathepsin L [12]): 0.24 s⁻¹; K inact [13]: 0.072 s⁻¹; K inact (Cathepsin S [14]): 0.085 s⁻¹; Ki (Cathepsin K): 30500 nM; Ki (Cathepsin B [15]): 11000 nM; Ki (Cathepsin S [17]): 11 nM; Ratio [18]: 10200; Ratio [19]: 203000
CC(C)C[C@H](NC(=O)OCc1ccccc1)C(=O)N[C@@H](CC(C)C)C(=O)N[C@@H](Cc1ccc(O)cc1)C(=O)/C=C/S(=O)(=O)c1ccccc1	280000 M⁻¹ s⁻¹	45000 M⁻¹ s⁻¹		730 M⁻¹ s⁻¹	900 M⁻¹ s⁻¹	6400 M⁻¹ s⁻¹		
CS(=O)(=O)/C=C/N[C@@H](CCc1ccccc1)C(=O)N[C@@H](Cc1ccccc1)C(=O)NC(=O)NN1CCOCC1	1.2e+06 M⁻¹ s⁻¹	22000 M⁻¹ s⁻¹	8700 M⁻¹ s⁻¹	5100 M⁻¹ s⁻¹	6540 M⁻¹ s⁻¹			
CC(C)C[C@H](NC(=O)[C@H](CCc1ccccc1)N/C=C/S(=O)(=O)c1ccccc1)C(=O)NC(=O)NN1CCOCC1							0.17 s⁻¹	Ki (Procathepsin L [7]): 720 nM; Ratio (Cathepsin B [8]): 4250; K inact [9]: 0.17 s⁻¹; Ratio (Cathepsin S [10]): 2.63e+07; Ki (Cruzipain): 220 nM; Ratio (Procathepsin L [11]): 387000; K inact (Procathepsin L [12]): 0.28 s⁻¹; K inact [13]: 0.13 s⁻¹; K inact (Cathepsin S [14]): 0.16 s⁻¹; Ki (Cathepsin K): 230 nM; Ki (Cathepsin B [15]): 39000 nM; Ki (Cathepsin S [17]): 5.9 nM; Ratio [18]: 773000; Ratio [19]: 620000
O=C(NC(=O)[C@H](Cc1cc(I)c(O)c(I)c1)NC(=O)[C@H](CCc1ccccc1)N/C=C/S(=O)(=O)c1ccccc1)NN1CCOCC1							0.36 s⁻¹	Ratio (Cathepsin B [8]): 1.08e+06; Ki (Cathepsin B [20]): 340 nM
O=C(NC(=O)[C@H](Cc1ccc2ccccc2c1)NC(=O)[C@H](CCc1ccccc1)N/C=C/S(=O)(=O)c1ccc2ccccc2c1)NN1CCOCC1							0.061 s⁻¹	Ki (Procathepsin L [7]): 18 nM; Ki (Cruzipain): 48 nM; K inact (Procathepsin L [12]): 0.14 s⁻¹; K inact [13]: 0.046 s⁻¹; K inact (Cathepsin S [14]): 0.1 s⁻¹; Ki (Cathepsin B [15]): 150 nM; Ki (Cathepsin S [17]): 1.8 nM; Ratio [19]: 1.04e+06
CC(=O)N[C@@H](CC(C)C)C(=O)N[C@@H](CC(C)C)C(=O)N[C@@H](CCS(C)(=O)=O)C(=O)/C=C/S(=O)(=O)c1ccccc1		104000 M⁻¹ s⁻¹	1.5e+06 M⁻¹ s⁻¹	0 M⁻¹ s⁻¹	22700 M⁻¹ s⁻¹	8400 M⁻¹ s⁻¹		k obs / 1 [21]: 24300 M⁻¹ s⁻¹
O=C(NC(=O)[C@H](Cc1ccccc1)NC(=O)[C@H](CCc1ccccc1)N/C=C/S(=O)(=O)CCc1ccccc1)NN1CCOCC1	4.7e+06 M⁻¹ s⁻¹	180000 M⁻¹ s⁻¹	340000 M⁻¹ s⁻¹	29000 M⁻¹ s⁻¹	28500 M⁻¹ s⁻¹			
CCCC[C@H](NC(=O)[C@H](CC(C)C)NC(=O)[C@H](CC(C)C)NC(C)=O)C(=O)/C=C/S(=O)(=O)c1ccccc1		133000 M⁻¹ s⁻¹	930000 M⁻¹ s⁻¹	0 M⁻¹ s⁻¹		6900 M⁻¹ s⁻¹		k obs / 1 [21]: 7600 M⁻¹ s⁻¹
CC(C)C[C@H](NC(=O)NN1CCOCC1)C(=O)N[C@@H](CC(C)C)C(=O)N[C@@H](Cc1ccc(O)cc1)C(=O)/C=C/S(=O)(=O)c1ccccc1	25100 M⁻¹ s⁻¹		28700 M⁻¹ s⁻¹		815 M⁻¹ s⁻¹	10800 M⁻¹ s⁻¹		
